Assay results: the array DNA melting data of Ke et al. (doi:10.1101/2024.01.08.574731)

Key:
[1] = folding enthalpy; higher = less favourable; fluorescence melt of hairpins on a sequencing array, two-state fit; settings: sodium 0.088 M
Summary of the method: (§1)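 Folding enthalpy and melting temperature were estimated with bootstrapped two-state fits and combined across four replicates by inverse-variance weighting, with fitted temperatures raised by 9.35 °C to match UV melts. The data were Cy3 fluorescence of library hairpins, with annealed Cy3 and quencher oligos, on a sequenced MiSeq flow cell in 50 mM Na-HEPES pH 8.0, 25 mM NaCl, imaged in 2.5 °C steps up to 60 °C and normalised to pre-quench Cy3 and control constructs.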

[2] = melting temperature; fluorescence melt of hairpins on a sequencing array, two-state fit, raised by 9.35 °C to match UV melts; settings: sodium 0.088 M
Summary of the method: as §1

GTAAGCGAAAGCTCGTAC ((((((....)))..)))
folding enthalpy [1]: -8.1 kcal/mol | Tm [2]: 24.2 °C

GTAAGCGAAAGCTCTAC ((((((....))).)))
folding enthalpy [1]: -11.9 kcal/mol | Tm [2]: 32.2 °C

GTAAGCGAAAGCTGTTAC ((((((....)))..)))
folding enthalpy [1]: -9.91 kcal/mol | Tm [2]: 32.6 °C

GTAAGCGAAAGCTTAC ((((((....))))))
folding enthalpy [1]: -27.9 kcal/mol | Tm [2]: 67.2 °C

GTAAGCGAAAGCTTATAC ((((((....)))..)))
folding enthalpy [1]: -12.2 kcal/mol | Tm [2]: 39.1 °C

GTAAGGAAACTTAC (((((....)))))
folding enthalpy [1]: -14.3 kcal/mol | Tm [2]: 37.9 °C

GTAAGGGGAAACCCTTAC (((((((....)))))))
folding enthalpy [1]: -42.4 kcal/mol | Tm [2]: 54.8 °C

GTAAGTGGAAACACCTAC (((.(((....))).)))
folding enthalpy [1]: -16.8 kcal/mol | Tm [2]: 29.2 °C

GTAATACGAAAGTAGTAC (((.(((....))).)))
folding enthalpy [1]: -34.5 kcal/mol | Tm [2]: 42.5 °C

GTAATAGAAATATTAC ((((((....))))))
folding enthalpy [1]: -16.6 kcal/mol | Tm [2]: 32 °C

GTAATAGGAAACTATTAC (((((((....)))))))
folding enthalpy [1]: -37.2 kcal/mol | Tm [2]: 45.5 °C

GTAATCCGAAAGGATAC (((.(((....))))))
folding enthalpy [1]: -14.6 kcal/mol | Tm [2]: 39.8 °C

GTAATCGAAAGATGGTAC ((((((....)))..)))
folding enthalpy [1]: -12.8 kcal/mol | Tm [2]: 25 °C

GTAATCGAAAGATTTAC ((((((....))).)))
folding enthalpy [1]: -14.7 kcal/mol | Tm [2]: 33.3 °C

GTAATGGGAAACCATTAC (((((((....)))))))
folding enthalpy [1]: -45.5 kcal/mol | Tm [2]: 53.4 °C

GTAATTGGAAACAATTGC (.(((((....))))).)
folding enthalpy [1]: -26.5 kcal/mol | Tm [2]: 39.2 °C

GTACAAACGAAAGTTTAC (((..(((....))))))
folding enthalpy [1]: -8.86 kcal/mol | Tm [2]: 22.1 °C

GTACAACCGAAAGGTTAC (((..(((....))))))
folding enthalpy [1]: -10.7 kcal/mol | Tm [2]: 29.8 °C

GTACAAGGAAACTTGTGC (.(((((....))))).)
folding enthalpy [1]: -22.3 kcal/mol | Tm [2]: 45.4 °C

GTACACCGAAAGGTTAC (((.(((....))))))
folding enthalpy [1]: -20.5 kcal/mol | Tm [2]: 39.9 °C

GTACACCGAAAGGTTTAC (((.(((....))).)))
folding enthalpy [1]: -30.6 kcal/mol | Tm [2]: 42 °C

GTACACGAAAGTGATAC ((((((....))).)))
folding enthalpy [1]: -17.1 kcal/mol | Tm [2]: 40.1 °C

GTACACGAAAGTGGGTAC ((((((....)))..)))
folding enthalpy [1]: -14.9 kcal/mol | Tm [2]: 37.4 °C

GTACACGAAAGTGGTAC ((((((....))).)))
folding enthalpy [1]: -17.9 kcal/mol | Tm [2]: 47.8 °C

GTACACGGAAACACGTAC ((((..(....)..))))
folding enthalpy [1]: -15.4 kcal/mol | Tm [2]: 29.1 °C

GTACACGGAAACGTATAC (((.(((....))).)))
folding enthalpy [1]: -23.8 kcal/mol | Tm [2]: 33.6 °C

GTACAGCCGAAAGGCTAC (((..(((....))))))
folding enthalpy [1]: -7.38 kcal/mol | Tm [2]: 27.2 °C

GTACAGGGAAACCCGTAC ((((.((....)).))))
folding enthalpy [1]: -24.8 kcal/mol | Tm [2]: 43.4 °C

GTACAGTCGAAAGACTAC (((..(((....))))))
folding enthalpy [1]: -10.2 kcal/mol | Tm [2]: 29.7 °C

GTACATCGAAAGATTTAC (((.(((....))).)))
folding enthalpy [1]: -17.8 kcal/mol | Tm [2]: 35 °C

GTACATGGAAACATGTGC (.(((((....))))).)
folding enthalpy [1]: -22.7 kcal/mol | Tm [2]: 48.6 °C

GTACATGGAAACGTGTAC (((((.(....).)))))
folding enthalpy [1]: -32.1 kcal/mol | Tm [2]: 45.8 °C

GTACCAGAAATGGTAC ((((((....))))))
folding enthalpy [1]: -33.1 kcal/mol | Tm [2]: 53.2 °C

GTACCCCCGAAAGGGTAC (((..(((....))))))
folding enthalpy [1]: -25.7 kcal/mol | Tm [2]: 52.3 °C

GTACCCGAAAGGGGATAC ((((((....)))..)))
folding enthalpy [1]: -11.9 kcal/mol | Tm [2]: 41.9 °C

GTACCCGGAAACGAGTAC ((((.((....)).))))
folding enthalpy [1]: -25.8 kcal/mol | Tm [2]: 41.1 °C

GTACCCGGAAACGGGTGC (.(((((....))))).)
folding enthalpy [1]: -20.1 kcal/mol | Tm [2]: 60.1 °C

GTACCTGGAAACAGGCAC ((.((((....)))).))
folding enthalpy [1]: -22.1 kcal/mol | Tm [2]: 42.5 °C

GTACGACGAAAGTCTTAC (((.(((....))).)))
folding enthalpy [1]: -26.1 kcal/mol | Tm [2]: 40.3 °C

GTACGCGAAAGCGAATAC ((((((....)))..)))
folding enthalpy [1]: -8.59 kcal/mol | Tm [2]: 31.9 °C

GTACGCGAAAGCGCGTAC ((((((....)))..)))
folding enthalpy [1]: -25.7 kcal/mol | Tm [2]: 62.5 °C

GTACGCGAAAGCGCTTAC ((((((....)))..)))
folding enthalpy [1]: -9.36 kcal/mol | Tm [2]: 29.4 °C

GTACGCGAAAGCGTATAC ((((((....)))..)))
folding enthalpy [1]: -9.55 kcal/mol | Tm [2]: 49.2 °C

GTACGCGGAAACACGCAC ((.((.(....).)).))
folding enthalpy [1]: -12.6 kcal/mol | Tm [2]: 31.1 °C

GTACGCGGAAACACGTAC (((((.(....).)))))
folding enthalpy [1]: -34.1 kcal/mol | Tm [2]: 47.9 °C
